# Laboratory results as given in ChEMBL document CHEMBL4118144, “Design, Synthesis, and Testing of Potent, Selective Hepsin Inhibitors via Application of an Automated Closed-Loop Optimization Platform” (J Med Chem, 2018).
# Key:
# [1] = target: T1, Neutrophil elastase (Homo sapiens) (UniProt P08246); assay: Inhibition of elastase (unknown origin) at 1 uM relative to control
# T1 sequence (whole entry): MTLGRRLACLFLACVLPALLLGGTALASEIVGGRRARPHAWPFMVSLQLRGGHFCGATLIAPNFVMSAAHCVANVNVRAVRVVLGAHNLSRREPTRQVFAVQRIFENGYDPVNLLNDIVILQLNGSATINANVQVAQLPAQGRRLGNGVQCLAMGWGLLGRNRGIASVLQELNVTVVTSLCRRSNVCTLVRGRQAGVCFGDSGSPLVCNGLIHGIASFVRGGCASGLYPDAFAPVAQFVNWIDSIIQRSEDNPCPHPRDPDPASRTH
# Summary of the method: (§1)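 Panel of ten serine proteases; percent inhibition read at compound concentrations of 1 µM and 10 µM, each value the mean of 2 experiments.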
# [2] = target: Dipeptidyl peptidase 4 (Homo sapiens) (UniProt P27487); assay: Inhibition of recombinant full length human dipeptidyl peptidase 4 using GP-AMC as substrate at 10 uM after 10 mins by fluorescence spectrophotometric method relative to control; summary of the method: as §1
# [3] = target: Urokinase-type plasminogen activator (Homo sapiens, UniProt P00749); assay: Inhibition of recombinant C-terminal His10-tagged human uPA (M1 to L431 residues) expressed in mouse NS0 cells using Z-GGR-AMC as substrate after 15 mins by automated fluorescence assay
# Summary of the method: (§2)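 On-line assay integrated with the flow-synthesis platform: a 20 µL aliquot of each product solution captured automatically, HPLC-purified, then diluted and assayed.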
# [4] = target: Serine protease hepsin (Homo sapiens, UniProt P05981); assay: Inhibition of doxycycline induced Hepsin in human MCF10A cells using Boc-QRR-AMC as substrate preincubated for 24 hrs followed by doxycycline induction for 24 hrs and subsequent addition of substrate by fluorescence assay; format: cell-based
# [5] = target: Serine protease hepsin (Homo sapiens, UniProt P05981, D161E/R162K); assay: Inhibition of recombinant C-terminal His10-tagged human Hepsin (R45 to […] residues) D161E/ R162K double mutant expressed in mouse NS0 cells using Boc-QRR-AMC as substrate after 15 mins by automated fluorescence assay; summary of the method: as §2
# [6] = target: T2, Chymase (Homo sapiens) (UniProt P23946); assay: Inhibition of human chymase using Suc-Ala-Ala-Pro-Phe-AMC as substrate at 1 uM after 120 mins by fluorescence spectrophotometric method relative to control; summary of the method: as §1
# T2 sequence (whole entry): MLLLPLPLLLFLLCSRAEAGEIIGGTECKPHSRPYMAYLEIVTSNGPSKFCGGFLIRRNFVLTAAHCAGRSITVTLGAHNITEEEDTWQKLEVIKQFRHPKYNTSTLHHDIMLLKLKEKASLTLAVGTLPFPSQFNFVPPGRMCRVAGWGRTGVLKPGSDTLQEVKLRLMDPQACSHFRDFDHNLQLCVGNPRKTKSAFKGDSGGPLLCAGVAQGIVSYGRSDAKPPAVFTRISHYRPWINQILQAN
# [7] = target: T1, Neutrophil elastase (Homo sapiens); assay: Inhibition of human ELA2 using N-MeOSuc-Ala-Ala-Pro-Val-pNA as substrate at 10 uM after 60 mins by spectrophotometric method relative to control; summary of the method: as §1
# [8] = target: Dipeptidyl peptidase 4 (Homo sapiens) (UniProt P27487); assay: Inhibition of recombinant full length human dipeptidyl peptidase 4 using GP-AMC as substrate at 1 uM after 10 mins by fluorescence spectrophotometric method relative to control; summary of the method: as §1
# [9] = Half life in human liver microsomes at 3 uM preincubated for 5 mins followed by NADPH addition by LC-MS/MS analysis; format: ADME, microsome
# [10] = system: HepG2; assay: Cytotoxicity against human HepG2 cells assessed as reduction in cell viability after 48 hrs by CellTiter-Blue/CytoTox-ONE-based assay; conditions: HepG2, 48 h
# Summary of the method: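 Human Hep-G2 cells were exposed to compound at concentrations up to 10 µM. The value is reported as viable-50 (µM), the concentration at which 50% of cells remain viable.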
# [11] = target: T3, Suppressor of tumorigenicity 14 protein (Homo sapiens) (UniProt Q9Y5Y6); assay: Inhibition of matriptase (unknown origin) using BOC-QAR-AMC as substrate at 1 uM after 15 mins by fluorescence assay relative to control; summary of the method: as §1
# T3 sequence (whole entry): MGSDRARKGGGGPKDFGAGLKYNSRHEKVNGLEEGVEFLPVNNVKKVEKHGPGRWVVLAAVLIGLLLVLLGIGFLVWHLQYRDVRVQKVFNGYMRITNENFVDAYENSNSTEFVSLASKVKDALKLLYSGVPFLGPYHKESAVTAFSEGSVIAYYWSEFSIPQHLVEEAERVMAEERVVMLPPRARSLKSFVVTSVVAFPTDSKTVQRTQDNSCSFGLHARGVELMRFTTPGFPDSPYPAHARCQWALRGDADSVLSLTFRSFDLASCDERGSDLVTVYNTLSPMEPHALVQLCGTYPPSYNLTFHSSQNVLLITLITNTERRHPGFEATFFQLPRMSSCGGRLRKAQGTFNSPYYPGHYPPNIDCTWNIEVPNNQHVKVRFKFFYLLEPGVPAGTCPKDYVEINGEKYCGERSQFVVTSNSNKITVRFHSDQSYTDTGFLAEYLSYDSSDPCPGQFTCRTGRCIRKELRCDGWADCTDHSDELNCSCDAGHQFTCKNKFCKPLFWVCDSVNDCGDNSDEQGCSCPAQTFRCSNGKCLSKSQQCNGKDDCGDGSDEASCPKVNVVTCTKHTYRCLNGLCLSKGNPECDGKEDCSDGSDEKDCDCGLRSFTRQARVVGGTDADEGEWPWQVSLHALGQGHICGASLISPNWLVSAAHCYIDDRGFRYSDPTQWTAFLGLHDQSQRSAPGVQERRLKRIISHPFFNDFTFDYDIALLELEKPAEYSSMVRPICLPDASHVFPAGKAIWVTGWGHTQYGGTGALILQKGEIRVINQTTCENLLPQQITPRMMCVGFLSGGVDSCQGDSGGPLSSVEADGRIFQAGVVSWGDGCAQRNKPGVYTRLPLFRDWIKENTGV
# [12] = target: Tryptase (Homo sapiens) (UniProt Q9BZJ3+Q15661+Q9NRR2); assay: Inhibition of recombinant full length human tryptase usingZ-Gly-Pro-Arg-AMC as substrate at 1 uM after 60 mins by fluorescence spectrophotometric method relative to control; format: protein assay; summary of the method: as §1
# [13] = target: T4, Cathepsin G (Homo sapiens) (UniProt P08311); assay: Inhibition of human cathepsin G using Suc-Ala-Ala-Pro-Phe-AMC as substrate at 10 uM after 30 mins by fluorescence spectrophotometric method relative to control; summary of the method: as §1
# T4 sequence (whole entry): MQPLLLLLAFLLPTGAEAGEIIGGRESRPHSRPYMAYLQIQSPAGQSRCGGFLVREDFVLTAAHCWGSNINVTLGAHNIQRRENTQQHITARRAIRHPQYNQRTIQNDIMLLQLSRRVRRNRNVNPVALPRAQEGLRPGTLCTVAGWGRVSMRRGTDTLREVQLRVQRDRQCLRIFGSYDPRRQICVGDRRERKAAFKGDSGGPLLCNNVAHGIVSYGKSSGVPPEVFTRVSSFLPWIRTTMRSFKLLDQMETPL
# [14] = target: Coagulation factor X (Homo sapiens) (UniProt P00742); assay: Inhibition of factor 10a (unknown origin) at 10 uM after 15 mins by fluorescence assay relative to control; summary of the method: as §1
# Chain of Coagulation factor X (Homo sapiens) (P00742 41-179 limits assumed): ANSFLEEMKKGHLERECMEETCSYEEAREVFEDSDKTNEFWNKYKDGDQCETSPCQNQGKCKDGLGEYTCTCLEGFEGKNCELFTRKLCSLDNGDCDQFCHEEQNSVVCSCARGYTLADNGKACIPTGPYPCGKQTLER
# Chain of Coagulation factor X (Homo sapiens) (P00742 235-488 limits assumed): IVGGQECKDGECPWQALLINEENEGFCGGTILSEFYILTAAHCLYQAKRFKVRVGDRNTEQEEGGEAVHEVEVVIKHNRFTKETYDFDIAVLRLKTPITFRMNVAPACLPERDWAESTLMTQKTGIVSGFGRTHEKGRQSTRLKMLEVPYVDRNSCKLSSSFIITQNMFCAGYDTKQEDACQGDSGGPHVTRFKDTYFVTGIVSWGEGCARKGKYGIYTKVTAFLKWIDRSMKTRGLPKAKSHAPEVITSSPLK
# Chain of Dipeptidyl peptidase 4 (Homo sapiens) (P27487 whole entry, looked up, the tested form may be a part): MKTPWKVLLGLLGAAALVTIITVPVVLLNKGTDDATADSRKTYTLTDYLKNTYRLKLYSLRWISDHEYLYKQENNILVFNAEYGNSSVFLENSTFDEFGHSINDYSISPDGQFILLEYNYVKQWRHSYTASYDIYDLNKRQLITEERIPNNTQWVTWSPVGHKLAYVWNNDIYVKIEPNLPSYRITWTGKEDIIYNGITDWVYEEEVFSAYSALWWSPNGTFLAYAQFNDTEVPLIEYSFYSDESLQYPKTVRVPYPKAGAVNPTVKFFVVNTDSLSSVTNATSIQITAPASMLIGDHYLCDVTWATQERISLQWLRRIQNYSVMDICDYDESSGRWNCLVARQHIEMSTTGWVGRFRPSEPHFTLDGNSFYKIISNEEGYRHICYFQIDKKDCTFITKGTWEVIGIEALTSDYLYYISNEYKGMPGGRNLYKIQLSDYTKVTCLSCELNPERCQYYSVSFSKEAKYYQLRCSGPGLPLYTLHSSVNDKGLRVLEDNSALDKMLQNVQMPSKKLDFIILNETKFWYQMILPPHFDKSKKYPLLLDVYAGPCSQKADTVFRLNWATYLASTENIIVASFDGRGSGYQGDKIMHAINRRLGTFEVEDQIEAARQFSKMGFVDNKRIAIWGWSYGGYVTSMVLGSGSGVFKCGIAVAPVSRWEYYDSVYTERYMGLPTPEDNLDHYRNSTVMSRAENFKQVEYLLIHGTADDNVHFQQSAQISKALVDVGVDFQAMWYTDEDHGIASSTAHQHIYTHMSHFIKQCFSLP
# Chain of Serine protease hepsin (Homo sapiens, UniProt P05981) (P05981 1-162 limits assumed): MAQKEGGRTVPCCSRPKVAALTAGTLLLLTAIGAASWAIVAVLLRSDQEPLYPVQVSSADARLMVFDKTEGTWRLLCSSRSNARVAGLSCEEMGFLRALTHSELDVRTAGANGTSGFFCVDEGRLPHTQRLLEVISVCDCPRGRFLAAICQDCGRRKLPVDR
# Chain of Serine protease hepsin (Homo sapiens, UniProt P05981) (P05981 163-417 limits assumed): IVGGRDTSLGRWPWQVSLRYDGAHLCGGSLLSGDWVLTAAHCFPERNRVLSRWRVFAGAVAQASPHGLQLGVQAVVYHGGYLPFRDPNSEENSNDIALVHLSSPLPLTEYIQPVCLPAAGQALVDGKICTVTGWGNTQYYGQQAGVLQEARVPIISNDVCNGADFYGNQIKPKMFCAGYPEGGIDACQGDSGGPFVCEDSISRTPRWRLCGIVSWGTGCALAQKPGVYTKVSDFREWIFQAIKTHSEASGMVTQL
Compound,inhibition [1] [%],inhibition [2] [%],IC50 [3] [nM],IC50 [4] [nM],IC50 [5] [nM],inhibition [6] [%],inhibition [7] [%],inhibition [8] [%],half-life at 3 µM [9] [min],IC50 [10] [nM],inhibition [11] [%],inhibition [12] [%],inhibition [13] [%],inhibition [14] [%]
N=C(N)c1ccc(NC(=O)[C@H](NS(=O)(=O)c2ccc(F)cc2)C2CCCCC2)cc1,< 10,< 10,> 14000,1290,90,< 10,< 10,< 10,16,> 10000,< 10,40,< 10,< 10
Cc1ccc(S(=O)(=O)N[C@@H](C(=O)Nc2ccc(C(=N)N)cc2)C2CCCCC2)cc1,< 10,< 10,4400,990,33,< 10,< 10,< 10,89,> 10000,< 10,52,< 10,< 10
Cc1ccc(S(=O)(=O)N[C@@H](C(=O)Nc2ccc(C(=N)N)cc2)c2ccccc2)cc1,< 10,< 10,,100,,< 10,< 10,< 10,53,> 10000,< 10,27,< 10,< 10
